Bounds are passed on as bounds.

From ChEMBL document CHEMBL2384917, “Design, synthesis and biological evaluation of novel 3,4,5-trisubstituted aminothiophenes as inhibitors of p53-MDM2 interaction. Part 1” (Bioorg Med Chem, 2013) come the findings set out here.

Test [1] has as its system A549. The test can be described thus: Selectivity ratio of IC50 for human p53-null PC3 cells to IC50 for human A549 cells expressing wild type p53. Type of test: functional.
In the next test the test system is PC-3. The test can be described thus: Cytotoxicity against human p53-null PC3 cells assessed as growth inhibition after 72 hrs by SRB assay. Type of test: functional, cell-based. The following applies: PC-3, 72 h. Summed up: (§1)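 Cells seeded in 96-well plates, cultured overnight, then exposed to serial compound concentrations for 72 h. Fixed with 10% (w/v) TCA at 4 °C for 1 h, stained 30 min with 0.4% SRB in 1% acetic acid, washed with 1% acetic acid, bound dye dissolved in 10 mmol unbuffered Tris base, absorbance read at 515 nm. Inhibition calculated relative to untreated control wells; IC50 derived.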

In test [2] the test system is A549. The test can be described thus: Cytotoxicity against human A549 cells expressing wild type p53 assessed as growth inhibition after 72 hrs by SRB assay. The test is classed as functional, cell-based. As to conditions: A549, 72 h; call rule not given here. The method, boiled down: as §1
Test [3] concerns the target Tumour suppressor p53/oncoprotein Mdm2 (Homo sapiens, UniProt Q00987). The test can be described thus: (§2) Inhibition of p53-MDM2 (unknown origin) interaction expressed in Escherichia coli BL-21 (DE3) after 1 hr by fluorescence polarization assay.
Test [4] has as its target Tumour suppressor p53/oncoprotein Mdm2 (Homo sapiens, UniProt P04637+Q00987). Described as §2.

Chain of Tumour suppressor p53/oncoprotein Mdm2 (Homo sapiens, UniProt Q00987) (P04637 whole entry): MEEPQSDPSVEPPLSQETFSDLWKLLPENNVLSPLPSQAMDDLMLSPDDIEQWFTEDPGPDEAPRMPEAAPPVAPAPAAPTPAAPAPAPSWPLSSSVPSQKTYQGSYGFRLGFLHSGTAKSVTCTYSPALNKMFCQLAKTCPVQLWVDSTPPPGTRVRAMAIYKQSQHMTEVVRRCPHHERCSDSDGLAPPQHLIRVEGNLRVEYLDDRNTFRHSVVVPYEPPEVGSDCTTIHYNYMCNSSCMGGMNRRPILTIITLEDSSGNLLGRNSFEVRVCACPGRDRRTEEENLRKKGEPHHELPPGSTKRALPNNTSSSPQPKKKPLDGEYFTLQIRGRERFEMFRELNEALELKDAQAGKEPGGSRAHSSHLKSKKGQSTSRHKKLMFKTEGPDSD
Chain of Tumour suppressor p53/oncoprotein Mdm2 (Homo sapiens, UniProt Q00987) (Q00987 whole entry): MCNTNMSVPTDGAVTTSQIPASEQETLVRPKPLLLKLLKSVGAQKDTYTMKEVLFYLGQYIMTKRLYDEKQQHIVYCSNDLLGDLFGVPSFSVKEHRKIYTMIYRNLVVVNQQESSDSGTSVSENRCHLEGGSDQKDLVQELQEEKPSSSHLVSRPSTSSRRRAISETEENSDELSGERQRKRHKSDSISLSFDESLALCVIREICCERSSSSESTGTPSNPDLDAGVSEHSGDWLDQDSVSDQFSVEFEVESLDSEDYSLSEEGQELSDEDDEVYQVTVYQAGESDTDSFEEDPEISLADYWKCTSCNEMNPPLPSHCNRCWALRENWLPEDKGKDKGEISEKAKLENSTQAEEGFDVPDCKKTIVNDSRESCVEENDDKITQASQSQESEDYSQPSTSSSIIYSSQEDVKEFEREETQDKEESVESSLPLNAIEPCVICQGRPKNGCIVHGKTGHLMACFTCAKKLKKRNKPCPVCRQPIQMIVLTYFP
Chain of Tumour suppressor p53/oncoprotein Mdm2 (Homo sapiens, UniProt P04637+Q00987) (P04637 whole entry): as the sequence (P04637 whole entry) above
Chain of Tumour suppressor p53/oncoprotein Mdm2 (Homo sapiens, UniProt P04637+Q00987) (Q00987 whole entry): as the sequence (Q00987 whole entry) above

`CN1CCN(C(=O)c2c(N)sc(-c3ccc(Cl)cc3)c2-c2ccc(Cl)cc2)CC1`: in the test with A549 [1], the “Ratio IC50” value was 22. Further, the IC50 in the test with PC-3 worked out at 13.1 µM; in the test on A549 [2], 0.59 µM. The Ki in test [3] is 1.52 µM.

For `CC1CN(C(=O)c2c(N)sc(-c3ccc(Cl)cc3)c2-c2ccc(Cl)cc2)CCN1` (configuration not stated), the results for the IC50 in the test on PC-3 and in the test with A549 [2] were 7.21 µM and 4.93 µM, respectively. The molecule also showed a Ki in test [3] of 17.7 µM.

For the molecule `CCCCNC(=O)c1c(N)sc(-c2ccc(Cl)cc2)c1-c1ccc(Cl)cc1`, the IC50 worked out at 17.8 µM in the test on PC-3 and 8.17 µM with A549 [2]. In addition, the Ki in test [3] amounted to 0.55 µM.

With `CC(C)CNC(=O)c1c(N)sc(-c2ccc(Cl)cc2)c1-c1ccc(Cl)cc1`, the IC50 with PC-3 turned out to be 21 µM. In test [3], the Ki was determined as 4.13 µM.

Take `CC(C)(C)NC(=O)c1c(N)sc(-c2ccc(Cl)cc2)c1-c1ccc(Cl)cc1`: the results for the IC50 with PC-3 and in the test on A549 [2] were 15.1 µM and 8.85 µM, respectively. Besides, the Ki in test [3] stood at 0.81 µM.

For `Nc1sc(-c2ccc(Cl)cc2)c(-c2ccc(Cl)cc2)c1C(=O)Nc1ccccc1`, the IC50 with PC-3 was > 50 µM; in the test with A549 [2], 25 µM. Moreover, the Ki in test [3] is > 50 µM.

In the case of `Nc1sc(-c2ccc(Cl)cc2)c(-c2ccc(Cl)cc2)c1C(=O)NCc1ccccc1`, the IC50 in the test on PC-3 amounted to 31.8 µM; with A549 [2], 16.3 µM. In test [3], this molecule gave a Ki of 0.15 µM.

For `COc1ccc(CNC(=O)c2c(N)sc(-c3ccc(Cl)cc3)c2-c2ccc(Cl)cc2)cc1`, the IC50 with PC-3 was 29.5 µM; in the test with A549 [2], 18.2 µM. The molecule further yielded a Ki in test [3] of 0.64 µM.

With `CC(=O)Nc1sc(-c2ccc(Cl)cc2)c(-c2ccc(Cl)cc2)c1C(=O)N1CCCCC1`, the results for the IC50 in the test on PC-3 and with A549 [2] were 10.3 µM and 6.01 µM, respectively. Moreover, the Ki in test [3] came to 3.57 µM.

With `O=C(CCN1CCOCC1)Nc1sc(-c2ccc(Cl)cc2)c(-c2ccc(Cl)cc2)c1C(=O)N1CCCCC1`, the IC50 in the test on PC-3 and in the test with A549 [2] was > 25 µM in each case. The Ki result in test [4] was “Not Active”.

`CS(=O)(=O)Nc1sc(-c2ccc(Cl)cc2)c(-c2ccc(Cl)cc2)c1C(=O)NC1CC1`: the Ki in test [3] was > 50 µM.

On to `CCOC(=O)Nc1sc(-c2ccc(Cl)cc2)c(-c2ccc(Cl)cc2)c1C(=O)NC1CC1`, for which the IC50 with PC-3 amounted to 27.6 µM; in the test with A549 [2], 39.8 µM. Also, the Ki entry in test [4] is “Not Active”.

Turning to `O=C(NCCN1CCOCC1)Nc1sc(-c2ccc(Cl)cc2)c(-c2ccc(Cl)cc2)c1C(=O)NC1CC1`, the Ki result in test [4] is listed as “Not Active”.

Turning to `CCN(CC)CCNC(=O)Nc1sc(-c2ccc(Cl)cc2)c(-c2ccc(Cl)cc2)c1C(=O)NC1CC1`, the Ki entry in test [4] is “Not Active”.

As for `COC(=O)c1c(N)sc(-c2ccc(Cl)cc2)c1-c1ccc(Cl)cc1`, the Ki in test [3] is 1.52 µM.

Consider `Nc1sc(-c2ccc(Cl)cc2)c(-c2ccc(Cl)cc2)c1C(=O)NC1CC1`, for which the affinity in test [3] corresponds to a Ki of 0.54 µM.

Regarding `Nc1sc(-c2ccc(Cl)cc2)c(-c2ccc(Cl)cc2)c1C(=O)NC1CCC1`, the IC50 in the test on PC-3 stood at 24.8 µM; in the test on A549 [2] it was 12.5 µM. Besides, in test [3], the Ki is 1.12 µM.

For the molecule `Nc1sc(-c2ccc(Cl)cc2)c(-c2ccc(Cl)cc2)c1C(=O)NC1CCCC1`, the IC50 in the test with PC-3 was found to be 21.2 µM; with A549 [2], 6.79 µM. The same molecule came in with a Ki in test [3] of 0.54 µM.

The molecule `Nc1sc(-c2ccc(Cl)cc2)c(-c2ccc(Cl)cc2)c1C(=O)NC1CCCCC1` displayed a Ki in test [3] of 0.23 µM.

As to `Nc1sc(-c2ccc(Cl)cc2)c(-c2ccc(Cl)cc2)c1C(=O)NC1CCC(O)CC1` (configuration not stated), the “Ratio IC50” value with A549 [1] amounted to 22. Moreover, the IC50 was 5.67 µM with PC-3 and 0.25 µM with A549 [2]. This molecule also displayed a Ki in test [3] of 0.99 µM.

In test [3], `Nc1sc(-c2ccc(Cl)cc2)c(-c2ccc(Cl)cc2)c1C(=O)N1CCCC1` had a Ki of 0.74 µM.

On to `Nc1sc(-c2ccc(Cl)cc2)c(-c2ccc(Cl)cc2)c1C(=O)N1CCCCC1`, for which the IC50 in the test with PC-3 worked out at 14.3 µM; in the test on A549 [2], 4.62 µM. Further, in test [3], the affinity, expressed as Ki, was 1.21 µM.

Turning to `CC1CCN(C(=O)c2c(N)sc(-c3ccc(Cl)cc3)c2-c2ccc(Cl)cc2)CC1`, the IC50 in the test on PC-3 worked out at 5.75 µM; in the test on A549 [2], 1.75 µM. The molecule also gave a Ki in test [3] of 0.8 µM.

For `Nc1sc(-c2ccc(Cl)cc2)c(-c2ccc(Cl)cc2)c1C(=O)N1CCCCC1=O`, the values for the IC50 with PC-3 and in the test with A549 [2] were 4.94 µM and 1.82 µM, respectively. The Ki in test [3] came to 1.55 µM.

Turning to `Nc1sc(-c2ccc(Cl)cc2)c(-c2ccc(Cl)cc2)c1C(=O)N1CCC(=O)CC1`, the IC50 with PC-3 is 1.34 µM; with A549 [2] it was 2.01 µM. Besides, the Ki in test [3] came out at 2.19 µM.

In the case of `Nc1sc(-c2ccc(Cl)cc2)c(-c2ccc(Cl)cc2)c1C(=O)N1CCC(=O)CC1=O`, the IC50 was determined as 9.23 µM in the test on PC-3 and 4.09 µM with A549 [2]. In test [3], this molecule came in with a Ki of 3.52 µM.

Consider `Nc1sc(-c2ccc(Cl)cc2)c(-c2ccc(Cl)cc2)c1C(=O)N1CCOCC1`, for which the “Ratio IC50” value with A549 [1] is 6. Further, the results for the IC50 with PC-3 and with A549 [2] were 11.7 µM and 1.87 µM, respectively. Also, in test [3], the Ki came to 0.43 µM.

For `Nc1sc(-c2ccc(Cl)cc2)c(-c2ccc(Cl)cc2)c1C(=O)N1CCNCC1`, the half-inhibitory concentration (IC50) in the test with PC-3 amounted to 2.71 µM; in the test on A549 [2], 1.02 µM. Further, the affinity in test [3], expressed as Ki, was 6.81 µM.
